From paper PMC8327296 (Journal of medicinal chemistry, 2018)

Experiments:
[1] = target: T1, A1R (Homo sapiens, UniProt P30542); assay: Competition radioligand binding, human A1R
T1 sequence (P30542 1-326): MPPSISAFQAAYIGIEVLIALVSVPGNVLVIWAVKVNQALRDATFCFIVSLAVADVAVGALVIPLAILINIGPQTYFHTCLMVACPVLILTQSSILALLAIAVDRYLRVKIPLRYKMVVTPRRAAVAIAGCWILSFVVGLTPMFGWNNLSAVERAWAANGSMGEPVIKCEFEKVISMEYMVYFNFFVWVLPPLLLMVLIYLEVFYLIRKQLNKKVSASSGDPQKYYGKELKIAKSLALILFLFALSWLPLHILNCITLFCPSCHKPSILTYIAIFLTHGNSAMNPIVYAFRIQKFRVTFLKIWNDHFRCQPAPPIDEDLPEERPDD
How it was run: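 Membranes from HEK293 cells expressing recombinant human A1R (DMEM, 10% FBS, 37 °C, 5% CO2), treated with adenosine deaminase 3 units/mL for 30 min at 37 °C. 20 μg protein per tube incubated 60 min at 25 °C in 50 mM Tris·HCl with 10 mM MgCl2, 0.5 nM [3H]8-cyclopentyl-1,3-dipropylxanthine and varied test compound. Nonspecific binding defined with 10 μM XAC. Bound ligand collected on GF/B filters and counted by scintillation. Ki by Cheng–Prusoff; mean ± SEM of 2–4 experiments in duplicate.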

[2] = target: recombinant A2AR (human) (Homo sapiens, UniProt P29274); assay: Competition radioligand binding, human A2AR; settings: for inhibition at 1 µM: read-out: % inhib., A2A
Sequence of recombinant A2AR (human) (P29274 whole entry): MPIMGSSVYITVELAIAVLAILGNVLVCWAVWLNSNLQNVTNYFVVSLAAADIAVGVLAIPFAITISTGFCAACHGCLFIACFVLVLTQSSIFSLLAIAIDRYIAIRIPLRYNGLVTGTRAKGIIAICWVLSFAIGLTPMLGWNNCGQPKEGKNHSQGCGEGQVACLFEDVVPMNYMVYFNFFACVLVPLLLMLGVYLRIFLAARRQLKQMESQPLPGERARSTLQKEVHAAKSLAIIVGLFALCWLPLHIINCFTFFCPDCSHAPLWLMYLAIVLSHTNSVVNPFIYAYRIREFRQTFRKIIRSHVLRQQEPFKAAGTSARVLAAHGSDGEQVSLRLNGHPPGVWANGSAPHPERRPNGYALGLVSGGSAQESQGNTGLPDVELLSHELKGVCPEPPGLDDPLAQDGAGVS
How it was run: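 Human A2AR expressed in HEK293 cells; membranes treated with adenosine deaminase 3 units/mL for 30 min at 37 °C. […] Nonspecific binding with 10 μM XAC. Filtration on GF/B, scintillation counting. Ki by Cheng–Prusoff, mean ± SEM of 2–4 experiments in duplicate.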

[3] = target: T2, recombinant A2BR (human) (Homo sapiens, UniProt P29275); assay: Competition radioligand binding, human A2BR
T2 sequence (P29275 1-332): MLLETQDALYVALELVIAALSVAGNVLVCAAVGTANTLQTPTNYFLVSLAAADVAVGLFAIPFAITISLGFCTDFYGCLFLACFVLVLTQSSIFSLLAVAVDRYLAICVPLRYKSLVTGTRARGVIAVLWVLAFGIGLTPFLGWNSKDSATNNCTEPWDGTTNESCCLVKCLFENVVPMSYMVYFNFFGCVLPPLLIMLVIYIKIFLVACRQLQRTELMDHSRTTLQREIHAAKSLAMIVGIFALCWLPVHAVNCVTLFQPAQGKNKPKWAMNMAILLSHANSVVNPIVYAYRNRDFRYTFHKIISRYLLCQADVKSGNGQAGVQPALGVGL
How it was run: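 Adenosine deaminase-treated membranes (3 units/mL, 30 min, 37 °C) of HEK293 cells carrying recombinant human A2BR. […] Nonspecific binding with 100 μM XAC. GF/B filtration, scintillation counting. Ki via Cheng–Prusoff, mean ± SEM of 2–4 experiments in duplicate.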

[4] = target: T3, recombinant A3R (human) (Homo sapiens, UniProt P0DMS8); assay: Competition radioligand binding, human A3R; settings: for inhibition at 1 µM: read-out: % inhib., A3
T3 sequence (P0DMS8 1-318): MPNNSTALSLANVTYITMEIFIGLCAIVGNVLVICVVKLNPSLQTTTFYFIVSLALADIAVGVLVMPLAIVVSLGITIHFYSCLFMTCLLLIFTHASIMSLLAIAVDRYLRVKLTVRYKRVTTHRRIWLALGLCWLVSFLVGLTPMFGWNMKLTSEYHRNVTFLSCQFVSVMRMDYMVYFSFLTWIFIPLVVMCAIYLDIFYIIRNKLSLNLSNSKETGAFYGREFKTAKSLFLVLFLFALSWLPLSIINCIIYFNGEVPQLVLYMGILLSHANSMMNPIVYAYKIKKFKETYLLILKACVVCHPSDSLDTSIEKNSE

[5] = target: T1, A1R; assay: cAMP accumulation assay; format: cell-based; settings: for Emax: HEK293, read-out: A1 functional efficacy (Emax %)
How it was run: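 HEK293 cells expressing A1R seeded at 1,000 cells/well on poly-D-lysine and kept overnight at 37 °C. Preincubated 30 min at 37 °C with adenosine deaminase 3 units/ml, rolipram 10 μM and the A2B antagonist PSB603 1 μM. Agonist applied 20 min, then forskolin 10 μM for 15 min at 37 °C. Cells lysed in 0.3% Tween-20 and cAMP measured by AlphaScreen. Emax relative to a reference agonist set at 100%.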

[6] = target: T4, A1R, rat brain membranes (forebrain) (Rattus norvegicus, UniProt P25099); assay: Competition radioligand binding, rat brain homogenates
T4 sequence (P25099 1-326): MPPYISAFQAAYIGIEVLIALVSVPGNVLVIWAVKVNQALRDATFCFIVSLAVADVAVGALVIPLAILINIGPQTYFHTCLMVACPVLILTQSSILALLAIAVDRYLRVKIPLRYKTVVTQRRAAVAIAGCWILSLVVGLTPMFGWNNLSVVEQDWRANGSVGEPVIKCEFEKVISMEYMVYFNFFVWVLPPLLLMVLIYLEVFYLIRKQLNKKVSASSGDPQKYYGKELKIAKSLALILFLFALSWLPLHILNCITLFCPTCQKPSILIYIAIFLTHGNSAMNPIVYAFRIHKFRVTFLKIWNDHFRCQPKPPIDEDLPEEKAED
How it was run: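 Rat forebrain homogenate incubated 60 min at 25 °C in 50 mM Tris·HCl with 10 mM MgCl2, 0.5 nM [3H]8-cyclopentyl-1,3-dipropylxanthine and varied test compound. Nonspecific binding defined with 10 μM XAC. Separation by GF/B filtration with 3 ice-cold buffer washes, then scintillation counting. IC50 converted to Ki by Cheng–Prusoff; mean ± SEM of 2–4 experiments in duplicate.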

[7] = target: A2AR, rat brain membranes (striatum) (Rattus norvegicus, UniProt P30543); assay: Competition radioligand binding, rat brain homogenates
Sequence of A2AR, rat brain membranes (striatum) (P30543 whole entry): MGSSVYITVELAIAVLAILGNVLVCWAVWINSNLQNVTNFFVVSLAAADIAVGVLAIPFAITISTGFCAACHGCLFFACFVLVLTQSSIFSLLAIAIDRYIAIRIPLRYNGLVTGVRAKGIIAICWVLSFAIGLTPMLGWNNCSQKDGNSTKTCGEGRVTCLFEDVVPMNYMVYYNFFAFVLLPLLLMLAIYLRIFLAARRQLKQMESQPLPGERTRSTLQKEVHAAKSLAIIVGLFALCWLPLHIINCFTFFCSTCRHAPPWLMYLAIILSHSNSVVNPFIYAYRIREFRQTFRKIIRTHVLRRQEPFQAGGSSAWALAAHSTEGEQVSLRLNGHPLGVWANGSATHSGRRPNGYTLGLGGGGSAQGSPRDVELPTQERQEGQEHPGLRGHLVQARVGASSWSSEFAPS
How it was run: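 Rat striatum homogenate incubated 60 min at 25 °C in 50 mM Tris·HCl/10 mM MgCl2 with 0.8 nM [3H]ZM241385 and varied test compound. Nonspecific binding defined with 10 μM XAC. GF/B filtration with 3 ice-cold washes, then scintillation counting. Ki from IC50 by Cheng–Prusoff; mean ± SEM of 2–4 experiments in duplicate.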

[8] = Small animal PET, brain uptake in rats; format: in vivo, rat; settings: 11C-labelled compound; for BBB permeability: rat pilot PET study; for standard uptake value (SUV), brain uptake: rat, whole brain, 10 min after intravenous administration
How it was run: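 Male Wistar rats (2–3 months, 318 ± 40 g) under 2–5% isoflurane, temperature held near 36.9 °C. After a 10 min transmission scan, 20.8–37.0 MBq 11C-labelled test compound in saline infused iv (tail vein or penile catheter, 600 μL/min). 90 min dynamic list-mode microPET, template coregistration, regional time-activity curves. Test–retest (n=3) 30 min later; blocking drugs given 10 min before the second injection.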

COc1ccc(-c2nc(SCc3cccc(C)n3)nc(N)c2C#N)cc1 [21a, 4-Amino-6-(4-methoxyphenyl)-2-(((6-methylpyridin-2-yl)methyl)thio)pyrimidine-5-carbonitrile]
Ki [1]: 29 ± 0.1 nM
inhibition at 1 µM [2]: 32 ± 2%
Ki [3]: 305 ± 108 nM
inhibition at 1 µM [4]: 44 ± 3%
Emax [5]: -2 ± 3.5%

COc1cccc(-c2nc(SCc3cccc(C)n3)nc(N)c2C#N)c1 [21b, 4-Amino-6-(3-methoxyphenyl)-2-(((6-methylpyridin-2-yl)methyl)thio)pyrimidine-5-carbonitrile]
Ki [1]: 7.2 ± 2.4 nM
inhibition at 1 µM [2]: 46 ± 1%
inhibition at 1 µM ([3]; read-out: % inhib., A2B): 35 ± 10%
inhibition at 1 µM [4]: 42 ± 11%
Emax [5]: 3.4 ± 1.9%

COc1ccc(-c2nc(SCc3ncc[nH]3)nc(N)c2C#N)cc1 [21c, 2-(((1H-Imidazol-2-yl)methyl)thio)-4-amino-6-(4-methoxyphenyl)pyrimidine-5-carbonitrile]
Ki [1]: 306 ± 17 nM
Ki [3]: 237 ± 48 nM
inhibition at 1 µM [4]: 51 ± 5%
Emax [5]: 1.4 ± 3.1%

COc1cccc(-c2nc(SCc3ncc[nH]3)nc(N)c2C#N)c1 [21d, 2-(((1H-Imidazol-2-yl)methyl)thio)-4-amino-6-(3-methoxyphenyl)pyrimidine-5-carbonitrile]
Ki [1]: 48 ± 2.8 nM
Ki [2]: 554 ± 273 nM
Ki [3]: 208 ± 27 nM
Ki [4]: 703 ± 50 nM
Emax [5]: 4.9 ± 3.3%

Cc1cccc(CSc2nc(N)c(C#N)c(-c3cccc(O)c3)n2)n1 [21e, 4-Amino-6-(3-hydroxyphenyl)-2-(((6-methylpyridin-2-yl)methyl)thio)pyrimidine-5-carbonitrile]
Ki [1]: 18 ± 2.1 nM
Ki [2]: 93 ± 63 nM
Ki [3]: 126 ± 12 nM
Ki [4]: 79 ± 9.4 nM
Emax [5]: 18 ± 3.3%

N#Cc1c(N)nc(SCc2ncc[nH]2)nc1-c1cccc(O)c1 [21f, 2-(((1H-Imidazol-2-yl)methyl)thio)-4-amino-6-(3-hydroxyphenyl)pyrimidine-5-carbonitrile]
Ki [1]: 110 ± 31 nM
Ki [2]: 96 ± 13.3 nM
Ki [3]: 38 ± 7.3 nM
Ki [4]: 112 ± 14 nM
Emax [5]: 41 ± 6.1%

COc1ccc(-c2c(C#N)c(N)nc(SCc3cccc(C)n3)c2C#N)cc1 [22a, 2-Amino-4-(4-methoxyphenyl)-6-(((6-methylpyridin-2-yl)methyl)thio)pyridine-3,5-dicarbonitrile]
Ki [1]: 2.9 ± 0.7 nM
Ki [2]: 35 ± 19 nM
Ki [3]: 30 ± 2.5 nM
Ki [4]: 701 ± 244 nM
Emax [5]: -0.06 ± 3.3%

COc1cccc(-c2c(C#N)c(N)nc(SCc3cccc(C)n3)c2C#N)c1 [22b, 2-Amino-4-(3-methoxyphenyl)-6-(((6-methylpyridin-2-yl)methyl)thio)pyridine-3,5-dicarbonitrile]
Ki [1]: 0.49 ± 0.06 nM
Ki [2]: 71 ± 25 nM
Ki [3]: 75 ± 30 nM
inhibition at 1 µM [4]: 42 ± 11%
Ki [6]: 0.21 nM
Ki [7]: 52 nM
EC50 [5]: 1 nM
Emax [5]: 16 ± 2.3%

Cc1cccc(CSc2nc(N)c(C#N)c(-c3cccc(O)c3)c2C#N)n1 [22e, 2-Amino-4-(3-hydroxyphenyl)-6-(((6-methylpyridin-2-yl)methyl)thio)pyridine-3,5-dicarbonitrile]
Ki [1]: 3.5 ± 1.3 nM
Ki [2]: 15 ± 3.1 nM
Ki [3]: 24 ± 16 nM
Ki [4]: 74 ± 3.4 nM
Emax [5]: 109 ± 7.8%

CC(=O)Nc1ccc(-c2c(C#N)c(N)nc(SCc3cccc(C)n3)c2C#N)cc1 [22g, N-(4-(2-Amino-3,5-dicyano-6-(((6-methylpyridin-2-yl)methyl)thio)pyridin-4-yl)phenyl)acetamide]
Ki [1]: 53 ± 18 nM
Ki [2]: 2.8 ± 0.1 nM
Ki [3]: 1.2 ± 0.2 nM
Ki [4]: 22 ± 6.7 nM
Emax [5]: 122 ± 5.2%

CSc1nc(N)c(C#N)c(-c2ccc(NC(C)=O)cc2)c1C#N [compound 12, N-(4-(2-Amino-3,5-dicyano-6-(methylthio)pyridin-4-yl)phenyl)acetamide]
BBB permeability [8]: poor BBB permeability

CSc1nc(N)c(C#N)c(-c2ccc(NC(C)=O)cc2)n1 [compound 13, N-(4-(6-Amino-5-cyano-2-(methylthio)pyrimidin-4-yl)phenyl)acetamide]
BBB permeability [8]: poor BBB permeability

COc1ccc(-c2c(C#N)c(N)nc(SC)c2C#N)cc1 [compound 14, 2-Amino-4-(4-methoxyphenyl)-6-(methylthio)pyridine-3,5-dicarbonitrile]
standard uptake value (SUV), brain uptake [8]: ~ 3 g/mL

COc1ccc(-c2nc(SC)nc(N)c2C#N)cc1 [compound 15, 4-Amino-6-(4-methoxyphenyl)-2-(methylthio)pyrimidine-5-carbonitrile]
standard uptake value (SUV), brain uptake [8]: ~ 3 g/mL
